In series [1] the target is T1, PXR (nuclear receptor subfamily 1 group I member 2) (Homo sapiens, UniProt O75469).
T1 sequence (O75469 whole entry): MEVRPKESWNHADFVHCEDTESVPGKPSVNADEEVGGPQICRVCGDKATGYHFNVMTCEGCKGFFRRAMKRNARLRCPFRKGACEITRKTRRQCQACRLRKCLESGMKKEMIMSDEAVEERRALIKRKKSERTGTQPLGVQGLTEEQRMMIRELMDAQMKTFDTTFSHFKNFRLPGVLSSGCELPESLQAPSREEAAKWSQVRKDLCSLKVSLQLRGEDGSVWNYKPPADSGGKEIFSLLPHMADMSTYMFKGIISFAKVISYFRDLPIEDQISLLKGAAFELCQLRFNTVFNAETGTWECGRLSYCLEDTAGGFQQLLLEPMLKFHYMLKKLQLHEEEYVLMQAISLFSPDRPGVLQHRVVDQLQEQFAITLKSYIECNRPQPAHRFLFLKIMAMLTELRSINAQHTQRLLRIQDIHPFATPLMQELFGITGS
The series can be described thus: Transactivation of human PXR transfected in HEK cells at 2 uM by luciferase reporter gene assay relative to 12.5 uM rifampin. Type of series: cell-based. The conditions noted are these: HEK293 cells transfected with human PXR, read-out: Activity. The method, boiled down: (§1)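 HEK cells transfected with human PXR fused to a firefly luciferase reporter. Luciferase activity is expressed as percent of the 12.5 µM rifampin response. Run in triplicate; SEM reported.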

In series [2] the target is T2, Nuclear receptor subfamily 1 group I member 2 (Homo sapiens, UniProt O75469).
T2 sequence (O75469 whole entry): T1 sequence (O75469 whole entry)
The series can be described thus: Transactivation of human PXR transfected in HEK cells at 20 uM by luciferase reporter gene assay relative to 12.5 uM rifampin. Format: cell-based. The note with it: hek293, 20 µM. Put shortly:
as §1

Series [3] concerns the target T3, 11-beta-hydroxysteroid dehydrogenase 1 (Homo sapiens, UniProt P28845). The experiment in a line: Inhibition of human recombinant 11beta-HSD1 expressed in Escherichia coli using [3H]cortisone by scintillation proximity assay.
The target in series [4] is T3, 11-beta-hydroxysteroid dehydrogenase 1. The series can be described thus: Inhibition of human 11beta-HSD1 expressed in CHO cells assessed as conversion of cortisone to cortisol by ELISA. Type of series: cell-based. Background: An ELISA detects its analyte on a solid surface through an enzyme-linked reagent.
Series [5] addresses T4, 11-beta-hydroxysteroid dehydrogenase type 2 (Homo sapiens, UniProt P80365).
T4 sequence (P80365 whole entry): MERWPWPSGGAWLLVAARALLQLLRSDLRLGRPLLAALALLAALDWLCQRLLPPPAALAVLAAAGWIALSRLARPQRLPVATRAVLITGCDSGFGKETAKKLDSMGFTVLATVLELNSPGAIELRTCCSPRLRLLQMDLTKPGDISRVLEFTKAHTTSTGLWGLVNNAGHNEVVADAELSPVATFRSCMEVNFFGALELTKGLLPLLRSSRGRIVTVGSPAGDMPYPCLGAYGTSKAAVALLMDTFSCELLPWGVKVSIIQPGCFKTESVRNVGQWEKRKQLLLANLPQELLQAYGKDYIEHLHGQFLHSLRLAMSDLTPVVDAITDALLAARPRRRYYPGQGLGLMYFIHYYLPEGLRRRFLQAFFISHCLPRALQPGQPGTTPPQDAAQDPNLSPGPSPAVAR
The experiment in a line: Inhibition of human 11beta-HSD2 expressed in CHO cells using [3H]cortisol by scintillation proximity assay. Type of series: cell-based. The method, boiled down: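 Human 11β-HSD2 from CHO cells with [3H]cortisol 3 nM and NAD+ 300 µM, in 0.1 M sodium phosphate pH 7.6. 1 h at room temperature, then stopped with 18β-glycyrrhetinic acid. Anticortisol antibody and antimouse SPA beads added for 30 min; radiometric read-out.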

In series [6] the test system is Hepatocyte. The experiment in a line: Induction of CYP3A4 in cryopreserved human hepatocytes from male DJV donars with no adverse medical history or substance or alcohol abuse assessed as mRNA expression at 20 uM relative to 20 uM rifampin. Type of series: functional.
The test system of series [7] is Hepatocyte. The series can be described thus: Induction of CYP3A4 in cryopreserved human hepatocytes from female NPV donars with history of tobacco and substance usage assessed as mRNA expression at 20 uM relative to 20 uM rifampin. Type of series: functional.
The target in series [8] is T5, Cytochrome P450 3A4 (Homo sapiens, UniProt P08684). The series can be described thus: Induction of CYP3A4 activity in cryopreserved human hepatocytes from male DJV donars with no adverse medical history or substance or alcohol abuse at 20 uM relative to 20 uM rifampin.
T5 sequence (P08684 whole entry): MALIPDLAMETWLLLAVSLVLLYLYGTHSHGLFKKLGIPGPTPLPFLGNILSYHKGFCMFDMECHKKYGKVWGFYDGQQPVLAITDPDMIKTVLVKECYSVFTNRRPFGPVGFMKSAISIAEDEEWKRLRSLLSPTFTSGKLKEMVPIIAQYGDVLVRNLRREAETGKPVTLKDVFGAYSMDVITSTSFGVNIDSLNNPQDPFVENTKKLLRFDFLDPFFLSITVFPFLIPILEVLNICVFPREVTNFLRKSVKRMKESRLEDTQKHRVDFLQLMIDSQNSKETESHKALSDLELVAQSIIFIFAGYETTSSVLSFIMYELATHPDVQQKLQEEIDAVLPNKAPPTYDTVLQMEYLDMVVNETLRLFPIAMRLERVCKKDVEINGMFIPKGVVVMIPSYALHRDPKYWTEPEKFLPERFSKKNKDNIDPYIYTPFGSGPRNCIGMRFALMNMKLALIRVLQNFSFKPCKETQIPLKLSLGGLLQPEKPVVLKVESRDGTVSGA
The target of series [9] is T5, Cytochrome P450 3A4. The experiment in a line: Induction of CYP3A4 activity in cryopreserved human hepatocytes from female NPV donars with history of tobacco and substance usage at 20 uM relative to 20 uM rifampin.

T3 sequence (P28845 whole entry): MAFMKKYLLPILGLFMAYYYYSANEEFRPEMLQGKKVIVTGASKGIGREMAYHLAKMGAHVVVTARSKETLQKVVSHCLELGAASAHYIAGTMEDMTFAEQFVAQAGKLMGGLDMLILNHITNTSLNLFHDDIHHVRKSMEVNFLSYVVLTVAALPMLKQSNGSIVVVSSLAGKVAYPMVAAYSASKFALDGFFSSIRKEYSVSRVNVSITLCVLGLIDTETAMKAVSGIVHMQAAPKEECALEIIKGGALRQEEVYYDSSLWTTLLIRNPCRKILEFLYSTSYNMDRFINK

With `C[C@H](NC1=NC(=O)C(C)(c2ccc(F)cc2)S1)c1ccc(F)cc1` (stereo not given in full), in series [1], the activity at 2 µM was found to be 64%. In series [2], the Activity was found to be 65%.

As usually defined, the Ki is a dissociation constant, usually derived from enzyme kinetics or from competition with a known ligand. As usually defined, the IC50 is the point on the concentration scale where inhibition reaches its midpoint. Consider `C[C@H](NC1=NC(=O)C(C)(C2(O)CCCC2)S1)c1ccc(F)cc1` (stereo not given in full), for which the Ki in series [3] was 25 nM. In addition, the IC50 in [4] was 11 nM; in series [5], more than 10000 nM. Further, the Activity in [2] was 61%.

For the molecule `CC(C(=O)N[C@H]1C2CC3CC1C[C@](O)(C3)C2)N1CCN(c2ccc(C(F)(F)F)cn2)CC1` (stereo not given in full), in series [4], the IC50 is 5 nM.

`C[C@H](NC1=NC(=O)C(C)(c2ccc(C(=O)N3CCCC3)cc2)S1)c1ccc(F)cc1` (stereo not given in full): the activity at 2 µM in [1] worked out at 4.1%. This molecule registered an Activity in series [2] of 35%.

`C[C@H](NC1=NC(=O)C(C)(C(C)(C)O)S1)c1ccccc1C(F)(F)F` (stereo not given in full): the inhibition constant (Ki) in series [3] came to 25 nM. In addition, the IC50 in [4] was 43 nM; in [5] it was more than 10000 nM. Also, the Activity in [2] worked out at 43%.

`C[C@H](NC1=NC(=O)C(C)(CC(C)(C)O)S1)c1ccc(F)cc1` (stereo not given in full) yielded an Activity in series [2] of 28%.

For `C[C@H](NC1=NC(=O)C(C)(c2ccc(CO)cc2)S1)c1ccc(F)cc1` (stereo not given in full), the activity at 2 µM in [1] worked out at 2.3%. This molecule also came in with an Activity in [2] of 25%.

As for `C[C@H](NC1=NC(=O)C(C)(C2(O)CCC2)S1)c1ccc(F)cc1` (stereo not given in full), the inhibition constant Ki in series [3] was 49 nM. Also, the values for the IC50 in series [4] and in series [5] were 32 nM and more than 10000 nM, respectively. Further, in series [2], the Activity stood at 26%.

As for `C[C@H](NC1=NC(=O)[C@@](C)(C(C)(C)O)S1)c1ccc(F)cc1`, in [3], the Ki worked out at 210 nM. Further, the 50% inhibitory concentration (IC50) in series [4] came to 300 nM.

In series [2], `C[C@H](NC1=NC(=O)C(C)(C(C)(C)O)S1)c1ccccc1` (stereo not given in full) yielded an Activity of 68%.

For the molecule `C[C@H](NC1=NC(=O)C(C)(C(C)(C)O)S1)c1ccc(F)cc1` (stereo not given in full), the inhibition constant Ki in series [3] was found to be 65 nM. Also, the 50% inhibitory concentration (IC50) was 51 nM in [4] and more than 10000 nM in series [5]. The Activity in [2] is listed as 10%.

In the case of `O=C(Nc1cccc(C(=O)N2CCC[C@@H]3CCCC[C@H]32)c1)c1ccccc1`, the IC50 in series [4] was 14 nM.

For `C[C@H](NC1=NC(=O)[C@@](C)(C(F)(F)F)S1)c1ccccc1F`, the Activity came out at 45% in series [2]; 110% in the series on Hepatocyte [6]; 67% in the series with Hepatocyte [7]; 64% at Cytochrome P450 3A4 [8]; 56% on Cytochrome P450 3A4 [9].

Take `C[C@H](NC1=NC(=O)C(C)(C(C)(C)O)S1)c1ccccc1Cl` (stereo not given in full): in series [3], the inhibition constant Ki stood at 26 nM. The IC50 in [4] is 18 nM; in series [5] it was more than 10000 nM. In series [2], the Activity is 63%.

For `C[C@H](NC1=NC(=O)C(C)(c2ccc(C3(C(N)=O)CC3)cc2)S1)c1ccc(F)cc1` (stereo not given in full), the activity at 2 µM in series [1] turned out to be 6.7%. In series [2], this molecule gave an Activity of 97%.

Regarding `C[C@H](NC1=NC(=O)C(C)(C(C)(C)O)S1)c1ccccc1F` (stereo not given in full), the inhibition constant Ki in [3] worked out at 34 nM. The figures for the concentration for half-maximal inhibition (IC50) in [4] and in series [5] were 70 nM and more than 10000 nM, respectively. In addition, in [2], the Activity is on record as 19%.

On to `C[C@H](NC1=NC(=O)C(C)(c2ccc(C(N)=O)cc2)S1)c1ccc(F)cc1` (stereo not given in full), for which, in series [1], the activity at 2 µM came out at 0.8%. Moreover, the Activity in [2] came out at 9.3%.
